Experimental data reported in ChEMBL document CHEMBL3822423 (J Med Chem, 2016).
In brackets after ≈: the same amount, converted by molar mass. Activity calls are given as the source filed them. No cut-off for these calls is given here.

Legend:
[1] = tested on: Staphylococcus aureus; assay: Antibacterial activity against methicillin-resistant Staphylococcus aureus N315 after 18 to 24 hrs; type: functional
[2] = tested on: Bacillus spizizenii; assay: Antibacterial activity against Bacillus subtilis ATCC 6633 after 18 to 24 hrs; type: functional
[3] = tested on: Pseudomonas aeruginosa; assay: Antibacterial activity against Pseudomonas aeruginosa ATCC 9027 after 18 to 24 hrs; type: functional
[4] = tested on: Eberthella typhosa; assay: Potency index, ratio of norfloxacin MIC to compound MIC for Eberthella typhosa ATCC 14028; type: functional
[5] = tested on: Staphylococcus aureus; assay: Antibacterial activity against Staphylococcus aureus ATCC 25923 after 18 to 24 hrs; type: functional
[6] = tested on: Micrococcus luteus; assay: Antibacterial activity against Micrococcus luteus ATCC 4698 after 18 to 24 hrs; type: functional; conditions: NCTC 2665
[7] = Antibacterial activity against Eberthella typhosa ATCC 14028 after 18 to 24 hrs; type: functional
[8] = tested on: Bacillus; assay: Potency index, ratio of norfloxacin MIC to compound MIC for Bacillus proteus ATCC 13315; type: functional
[9] = tested on: Bacillus; assay: Antibacterial activity against Bacillus proteus ATCC 13315 after 18 to 24 hrs; type: functional
[10] = tested on: Escherichia coli; assay: Antibacterial activity against Escherichia coli ATCC 25922 after 18 to 24 hrs; type: functional
[11] = tested on: Staphylococcus aureus; assay: Electrostatic binding to methicillin-resistant Staphylococcus aureus double stranded genomic DNA assessed as Stern-Volmer constant in presence of potassium iodide by steady state quenching analysis
Summary of the method: (§1)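 MRSA genomic DNA stock was quantified by absorbance at 260 nm, using ε260 = 6600 L mol⁻¹ cm⁻¹ (as molarity of phosphate). Purity was checked by the A260/A280 ratio.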

[12] = Cytotoxicity against rat PC12 cells assessed as cell viability at 512 ug/mL after 72 hrs by MTT assay; type: cell-based; conditions: pc-12, 72 h
Summary of the method: (§2)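 PC12 and human hepatocyte LO2 cells were exposed to compound at 8–512 µg/mL in twofold steps. Viability was read by colorimetric MTT assay, with norfloxacin as positive control. Each value is the mean of three replicates.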

[13] = tested on: Staphylococcus aureus; assay: Binding affinity to methicillin-resistant Staphylococcus aureus double stranded genomic DNA assessed as hypochromic effect by spectroscopic analysis; summary of the method: as §1
[14] = Cytotoxicity against rat PC12 cells assessed as reduction in cell viability at 256 ug/mL after 72 hrs by MTT assay; type: cell-based; conditions: pc-12, 72 h; summary of the method: as §2
[15] = tested on: Staphylococcus aureus; assay: Antibacterial activity against methicillin/quinolone-resistant Staphylococcus aureus ATCC 700699; type: functional
[16] = tested on: Staphylococcus aureus; assay: Binding affinity to methicillin-resistant Staphylococcus aureus […] genomic DNA assessed as decrease in fluorescence intensity at 2 x 10^-5M at 294 K by spectrofluorometric analysis; summary of the method: as §1
[17] = Binding affinity to 4.69 x 10^-5 M Cu2+ at 2.23 x 10^-5 M at pH 7.4 by spectrofluorimetric method
[18] = tested on: Staphylococcus aureus; assay: Binding affinity to methicillin-resistant Staphylococcus aureus double stranded genomic DNA assessed as decrease in fluorescence intensity at 2.23 x 10^-5M in presence of 20 x 10^-5 M Cu2+ ions by spectrofluorometric analysis; summary of the method: as §1
[19] = target: T1, Albumin (Homo sapiens, UniProt P02768); assay: Binding affinity to human serum albumin at pH 7.4 at 288 K by Scatchard plot analysis; type: ADME; conditions: isolated protein
T1 sequence (P02768 whole entry): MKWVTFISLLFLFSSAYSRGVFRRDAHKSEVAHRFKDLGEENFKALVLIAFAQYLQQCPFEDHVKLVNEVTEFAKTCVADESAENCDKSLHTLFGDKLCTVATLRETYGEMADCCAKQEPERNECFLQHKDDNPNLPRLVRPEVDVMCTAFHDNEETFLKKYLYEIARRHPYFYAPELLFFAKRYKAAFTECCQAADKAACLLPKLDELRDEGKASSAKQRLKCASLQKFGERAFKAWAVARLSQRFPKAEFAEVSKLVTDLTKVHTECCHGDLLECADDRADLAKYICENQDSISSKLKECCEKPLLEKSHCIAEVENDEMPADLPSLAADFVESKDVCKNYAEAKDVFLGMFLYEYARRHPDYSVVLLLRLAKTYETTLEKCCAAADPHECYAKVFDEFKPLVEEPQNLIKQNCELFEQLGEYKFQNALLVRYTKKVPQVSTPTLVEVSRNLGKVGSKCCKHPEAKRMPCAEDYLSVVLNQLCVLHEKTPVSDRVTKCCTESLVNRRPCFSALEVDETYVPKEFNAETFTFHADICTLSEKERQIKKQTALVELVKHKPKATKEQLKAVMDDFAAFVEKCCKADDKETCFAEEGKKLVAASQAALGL
Summary of the method: (§3)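 Scatchard treatment of the HSA fluorescence-quenching titration in pH 7.4 solution (excitation 295 nm) at each temperature. It gave the binding constant Kb and the number of binding sites n, with fit correlation R and SD.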

[20] = target: T1, Albumin; assay: Binding affinity to human serum albumin at pH 7.4 at 303 K by Scatchard plot analysis; type: ADME; conditions: isolated protein; summary of the method: as §3
[21] = Cytotoxicity against human LO2 cells assessed as cell viability at 512 ug/mL after 72 hrs by MTT assay; type: cell-based; conditions: l02, 72 h; summary of the method: as §2
[22] = Cytotoxicity against rat PC12 cells assessed as reduction in cell viability at 128 ug/mL after 72 hrs by MTT assay; type: cell-based; conditions: pc-12, 72 h; summary of the method: as §2
[23] = Inhibition of Escherichia coli DNA gyrase assessed as reduction in enzyme-mediated supercoiling of pBR322 DNA after 1.5 hrs by agarose gel electrophoresis method
[24] = tested on: Staphylococcus aureus; assay: Binding affinity to methicillin-resistant Staphylococcus aureus double stranded genomic DNA assessed as decrease in fluorescence intensity in absence of Cu2+ ions by spectrofluorometric analysis; summary of the method: as §1
[25] = Binding affinity to 0 to 6.03 x 10^-5 M Cu2+ assessed as 1:1 compound/metal ion complex formation at 2.23 x 10^-5 M at pH 7.4 by spectrofluorimetric method
[26] = Cytotoxicity against rat PC12 cells assessed as cell viability at <512 ug/mL after 72 hrs by MTT assay relative to control; type: cell-based, PC-12; conditions: read-out: Activity; summary of the method: as §2
[27] = Cytotoxicity against human LO2 cells assessed as reduction in cell viability at 256 ug/mL after 72 hrs by MTT assay; type: cell-based; conditions: l02, 72 h; summary of the method: as §2
[28] = Cytotoxicity against human LO2 cells assessed as cell viability at <512 ug/mL after 72 hrs by MTT assay relative to control; type: cell-based, L02; conditions: read-out: Activity; summary of the method: as §2
[29] = target: T1, Albumin; assay: Binding affinity to human serum albumin at pH 7.4 at 310 K by Scatchard plot analysis; type: ADME; conditions: isolated protein; summary of the method: as §3
[30] = Cytotoxicity against human LO2 cells assessed as reduction in cell viability at 128 ug/mL after 72 hrs by MTT assay; type: cell-based; conditions: l02, 72 h; summary of the method: as §2
[31] = tested on: Staphylococcus aureus; assay: Binding affinity to methicillin-resistant Staphylococcus aureus double stranded genomic DNA assessed as decrease in fluorescence intensity at 2.23 x 10^-5 M in presence of 0.4 x 10^-6 M Cu2+ ions by spectrofluorometric analysis; summary of the method: as §1
[32] = tested on: Calf thymus DNA; assay: Binding affinity to calf thymus double stranded DNA assessed as hypochromic effect in absence of Mg2+ ion by […] spectroscopic analysis; type: nucleic-acid assay; conditions: Bos taurus

SMILES | MIC [1] [µg/mL] | MIC [2] [µg/mL] | MIC [3] [µg/mL] | MIC [5] [µg/mL] | MIC [6] [µg/mL] | MIC [7] [µg/mL] | MIC [9] [µg/mL] | MIC [10] [µg/mL] | Activity [14] | Activity [21] | Activity [22] | IC50 [23] [µM] | Activity [27] | Activity [30] | further results
CCn1cc(-c2csc(N)n2)c(=O)c2cc(F)c(F)cc21 | 213 (≈ 694 µM) | 26.7 (≈ 86.9 µM) | 78.6 (≈ 256 µM) | 0.8 (≈ 2.6 µM) | 5.3 (≈ 17.2 µM) | 1.2 (≈ 3.9 µM) | 0.6 (≈ 1.95 µM) | 256 (≈ 833 µM) |  |  |  |  |  |  | Ratio [4]: 4; Ratio [8]: 22
CCn1cc(-c2csc(N)n2)c(=O)c2cc(N3CCCC3)c(Cl)cc21 | 0.8 (≈ 2.13 µM) | 1.3 (≈ 3.47 µM) | 0.5 (≈ 1.33 µM) | 0.6 (≈ 1.6 µM) | 2.7 (≈ 7.2 µM) | 2 (≈ 5.33 µM) | 1 (≈ 2.67 µM) | 0.8 (≈ 2.13 µM) | Non-toxic | Non-toxic | Non-toxic | 11.5 | Non-toxic | Non-toxic | KSV [11]: 30.1 M⁻¹; Activity [12]: Non-toxic; Activity [13]: 11.4%; MIC [15]: 16 µg/mL (≈ 42.7 µM); Activity [16]: Active; Activity [17]: Active; Activity [18]: Active; Kb [19]: 0.726 ×10⁵ L/mol; Kb [20]: 0.701 ×10⁵ L/mol; Activity [24]: inactive; Activity [25]: Active; viability at 72 h [26]: > 88%; viability at 72 h [28]: > 88%; Kb [29]: 0.656 ×10⁵ L/mol; Activity [31]: Active
CCn1cc(C(=O)O)c(=O)c2cc(F)c(N3CCNCC3)cc21 [NORFLOXACIN] | 10.7 (≈ 33.5 µM) | 1.3 (≈ 4.07 µM) | 1.7 (≈ 5.32 µM) | 0.8 (≈ 2.51 µM) | 2.7 (≈ 8.46 µM) | 5.3 (≈ 16.6 µM) | 13.3 (≈ 41.6 µM) | 4.3 (≈ 13.5 µM) | Toxic | Toxic | Toxic | 18.2 | Toxic | Toxic | Activity [32]: 16%
